ChEMBL document CHEMBL4732182, “Design, synthesis and biological evaluation of 2-substituted-6-[(4-substituted-1-piperidyl)methyl]-1H-benzimidazoles as inhibitors of ebola virus infection” (Eur J Med Chem, 2021)
Activity calls are given as the source filed them. The rule behind the calls is not given here.

Legend:
[1] = Selectivity index, ratio of CC50 for human Huh-7 cells to EC50 for Ebola virus infected in human HuH7 cells; assay type: toxicity, cell-based; conditions: read-out: Ratio CC50/EC50
Ebolavirus = test: Antiviral activity against Ebola virus infected in human HuH7 cells assessed as reduction in viral infection pretreated for 2 hrs followed by viral infection and measured after 3 days by ZsGreen fluorescence assay; assay type: functional, organism-based; conditions: Orthoebolavirus, Huh-7
[2] = Cytotoxicity against human Huh-7 cells assessed as reduction in cell viability incubated for 3 days by cell-titer glo assay; assay type: cell-based; conditions: time 3 day
Summary of the method: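 Huh7 cells received compound but no virus, in parallel with the infection assay. Viability was read by CellTiter-Glo luminescence. CC50 was derived from a 4-parameter fit to semi-log concentration-response curves.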

[3] = Inhibition of Ebolavirus glycoprotein transfected in human Huh-7 cells cotransfected with HIV luciferase reporter vector expressing plasmid assessed as reduction in virus entry measured after 3 days by Bright-Glo luciferase assay; assay type: cell-based; conditions: Orthoebolavirus, Huh-7, 72 h
Summary of the method: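 Huh7 cells were preincubated with varying compound concentrations for 1 h at 37 C. HIV-based luciferase reporter particles pseudotyped with EBOV GP were then added. Firefly luciferase activity was measured by Bright-Glo 3 days later.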

[4] = molecular target: T1, NPC intracellular cholesterol transporter 1 (Homo sapiens) (UniProt O15118); test: Inhibition of NPC1 in human HeLa cells assessed as increase in cholesterol accumulation in subcellular localization at 1 uM incubated for 24 hrs by filipin-staining based immunofluorescence assay; assay type: cell-based
T1 sequence (whole entry): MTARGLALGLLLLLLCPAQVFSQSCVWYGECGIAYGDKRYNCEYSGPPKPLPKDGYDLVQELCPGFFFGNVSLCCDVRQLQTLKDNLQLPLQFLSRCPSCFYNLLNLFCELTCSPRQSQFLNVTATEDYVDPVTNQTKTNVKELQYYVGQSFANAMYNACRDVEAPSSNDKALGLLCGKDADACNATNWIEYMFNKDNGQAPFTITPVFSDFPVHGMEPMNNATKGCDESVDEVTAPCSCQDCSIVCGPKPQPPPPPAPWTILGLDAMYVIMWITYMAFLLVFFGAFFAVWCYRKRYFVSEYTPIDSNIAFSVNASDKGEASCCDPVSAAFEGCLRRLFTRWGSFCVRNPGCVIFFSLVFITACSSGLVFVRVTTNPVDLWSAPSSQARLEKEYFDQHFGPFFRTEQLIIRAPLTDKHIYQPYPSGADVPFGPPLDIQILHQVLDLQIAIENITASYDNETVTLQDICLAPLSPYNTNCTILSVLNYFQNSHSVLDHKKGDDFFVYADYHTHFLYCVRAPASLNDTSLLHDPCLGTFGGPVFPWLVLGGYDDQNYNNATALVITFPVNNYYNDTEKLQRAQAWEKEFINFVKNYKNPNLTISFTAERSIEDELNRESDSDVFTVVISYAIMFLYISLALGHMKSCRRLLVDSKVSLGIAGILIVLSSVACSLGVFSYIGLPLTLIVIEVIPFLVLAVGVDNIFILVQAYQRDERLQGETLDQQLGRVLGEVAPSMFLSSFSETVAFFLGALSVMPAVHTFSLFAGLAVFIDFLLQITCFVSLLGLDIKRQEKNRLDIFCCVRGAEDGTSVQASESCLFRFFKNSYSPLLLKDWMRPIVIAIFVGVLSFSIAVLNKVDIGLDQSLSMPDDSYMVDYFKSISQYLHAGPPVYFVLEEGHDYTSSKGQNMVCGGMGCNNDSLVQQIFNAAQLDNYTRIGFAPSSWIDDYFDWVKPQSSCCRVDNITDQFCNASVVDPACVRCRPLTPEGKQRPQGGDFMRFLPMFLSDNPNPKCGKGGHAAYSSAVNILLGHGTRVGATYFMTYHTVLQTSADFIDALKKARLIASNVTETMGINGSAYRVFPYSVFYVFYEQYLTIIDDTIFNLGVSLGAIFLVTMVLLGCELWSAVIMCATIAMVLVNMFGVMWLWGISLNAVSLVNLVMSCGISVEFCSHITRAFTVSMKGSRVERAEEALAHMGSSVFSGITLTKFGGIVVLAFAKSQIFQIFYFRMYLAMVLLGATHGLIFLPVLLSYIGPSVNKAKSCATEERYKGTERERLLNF
Summary of the method: (§1)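 HeLa cells were exposed to compound for 24 h; DMSO vehicle was 0.1% (v/v) final. They were then stained with 0.5 mg/mL filipin in PBS plus 10% FCS for 2 h at RT and imaged on a high-content imager.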

[5] = molecular target: T1, NPC intracellular cholesterol transporter 1 (Homo sapiens); test: Inhibition of NPC1 in human HeLa cells assessed as increase in cholesterol accumulation in subcellular localization at 5 uM incubated for 24 hrs by filipin-staining based immunofluorescence assay; assay type: cell-based; summary of the method: as §1

SMILES	selectivity ratio [1]	EC50 (Ebolavirus)	CC50 at 72 h [2]	EC50 [3]	inhibition [4]	inhibition [5]
CCOP(=O)(Cc1ccc(COc2ccccc2OC2CCN(Cc3ccc4nc(-c5ccc(OC(F)(F)F)cc5)[nH]c4c3)CC2)cc1)OCC	4	1190 nM	4200 nM			
CCOP(=O)(Cc1cccc(COc2ccccc2CC2CCN(Cc3ccc4nc(-c5ccccc5)[nH]c4c3)CC2)c1)OCC	10	930 nM	9170 nM	2920 nM	Active	
CCN(CC)CCO[C@H]1CC[C@@]2(C)C(=CC[C@@H]3[C@@H]2CC[C@]2(C)C(=O)CC[C@@H]32)C1						Active
CCOP(=O)(Cc1cccc(COc2ccccc2OC2CCN(Cc3ccc4nc(-c5ccc(OC(F)(F)F)cc5)[nH]c4c3)CC2)c1)OCC	2	1970 nM	4230 nM			
CCOP(=O)(Cc1ccc(COc2ccccc2OC2CCN(Cc3ccc4nc(-c5ccc(C(F)(F)F)cc5)[nH]c4c3)CC2)cc1)OCC	2	1730 nM	3820 nM			
CN(C)CCOc1ccc(/C(=C(\CCCl)c2ccccc2)c2ccccc2)cc1	7	380 nM	2500 nM			
CCOP(=O)(Cc1cccc(COc2ccccc2OC2CCN(Cc3ccc4nc(-c5ccccc5)[nH]c4c3)CC2)c1)OCC	7	1880 nM	13100 nM			
CCOP(=O)(Cc1ccc(COc2ccccc2OC2CCN(Cc3ccc4nc(-c5cccc(OC(F)(F)F)c5)[nH]c4c3)CC2)cc1)OCC	5	2950 nM	14700 nM			
CCOP(=O)(Cc1ccc(COc2ccccc2OC2CCN(Cc3ccc4nc(-c5ccccc5)[nH]c4c3)CC2)cc1)OCC	5	2950 nM	14700 nM			
CCOP(=O)(Cc1cccc(COc2ccccc2CC2CCN(Cc3ccc4nc(-c5cccc(OC(F)(F)F)c5)[nH]c4c3)CC2)c1)OCC	5	870 nM	4450 nM			
CCOP(=O)(Cc1ccc(COc2ccccc2OC2CCN(Cc3ccc4nc(-c5cccc(C(F)(F)F)c5)[nH]c4c3)CC2)cc1)OCC	3	29700 nM	100000 nM			
CCOP(=O)(Cc1ccc(COc2ccccc2CC2CCN(Cc3ccc4nc(-c5ccccc5)[nH]c4c3)CC2)cc1)OCC	20	640 nM	13200 nM	1350 nM	Active	
